The list is not random: actives were taken first. Their share in the collection is about 3.3%.
PRMT1 inh – inhibitors of human PRMT1; hit rate 1.3% among 370,000; inhibition, % at 2.79 µM; recombinant PRMT1, activity-based probe fluorescence polarization;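 active means inhibition above about 21% made by adding two undisclosed values, limit read from the data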
ABHD4 inh – inhibitors of mouse ABHD4; AID 720543; purified mABHD4, FP-Rh probe fluorescence polarization; Q8VD66; inhibition, % at 8.92 µM; hit rate 0.54% among 370,000;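 active means inhibition exceeding the mean over every tested compound plus 3 SD, cut at about 30% in these data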;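 further: 0% = plate median of compound wells and 100% = S159A mutant with DMSO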
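Test system: mABHD4 protein; Read-out basis: % inhibition; Incubation: 45 min + 60 min at 25 °C; Repeats: single replicate; Technique: fluorescence polarization with parallel and perpendicular emission, 525/598 nm; Compound: 8.92 µM, single dose; Benchmarks: full inhibition S159A mutant plus DMSO, zero as sample-well median.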
SIAE primary – blocks human sialic acid acetylesterase; hit rate 0.69% among 370,000; SIAE FP-Rh probe binding, fluorescence polarization; inhibition, % at 9.66 µM; AID 1053197;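 active means inhibition above a cutoff: mean of compounds within the control limits plus 3 SD of those, cut at about 17% in these data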;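 further: 0% = plate median of compound wells and 100% = probe without SIAE protein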
rCAG RNA binder – binds r(CAG) RNA repeats; r(CAG) RNA repeat, TO-PRO-1 dye displacement fluorescence; inhibition, % at 3 µM; hit rate 1.3% among 370,000;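 active means inhibition above the plate cutoff, the mean of all test compounds on that plate plus 3 SD, cut at about 35% in these data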;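 further: 0% = DMSO alone and 100% = 100 µM mitoxantrone as full dye displacement; higher means more dye released from RNA so lower well fluorescence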
HTRA1 inh – blocks human HTRA1 serine peptidase. inhibition, % at 5.96 µM. hit rate 0.5% among 340,000. AID 504803. Q92743. recombinant HTRA1, FP-rhodamine activity-based probe, fluorescence polarization; in the data active means inhibition above about 36%;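 further: 0% = enzyme with DMSO and 100% = wells lacking enzyme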
SIAE confirm – human SIAE inhibition, confirmation. shares compounds with SIAE primary. SIAE FP-Rh activity-based probe, fluorescence polarization. inhibition, % at 9.66 µM. hit rate 13% among 2,300. AID 1117263;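 active means mean inhibition of the replicates above the hit cutoff set in the primary screen, cut at about 17% in these data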;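 further: 0% = SIAE with DMSO and probe and 100% = probe without SIAE; inhibitors lower polarization as more probe stays unbound to SIAE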
* = called active by the depositor; nt = no result shown.

SMILES | PRMT1 inh | ABHD4 inh | SIAE primary | rCAG RNA binder | HTRA1 inh | SIAE confirm
O=C(CCc1ccccc1)N1Cc2cc(-c3cccc(F)c3)ccc2-n2nncc2C1 | 0 | -7 | -5 | 5 | nt | nt
Cc1[nH]c2ccc(OC(F)(F)F)cc2c1CCNCc1cccc([N+](=O)[O-])c1 | 1 | 14 | 11 | -5 | -17 | nt
CN(C)c1ccc(/C=C2\C(=O)NC(=O)N(CCc3ccc(F)cc3)C2=O)cc1 | 10 | -5 | -34 | 24 | -25 | nt
Cn1c(CN2CCN(C(=O)COc3ccccc3)CC2)nc2cc([N+](=O)[O-])ccc21 | -2 | -1 | 151* | -3 | -2 | -2
Nc1ccc(S(=O)(=O)N2CC3CC(C2)c2cccc(=O)n2C3)cc1 (configuration not stated) | 2 | 3 | 17* | 2 | -2 | 5
Cc1cc(N=Nc2ccccc2C)ccc1N | -3 | 4 | 32* | 4 | 12 | 1
COc1ccc(NC(=O)N2C[C@@H]3C[C@@H](C2)c2cccc(=O)n2C3)c(OC)c1 | 0 | 8 | 2 | 2 | -1 | nt
CCn1c(NN=O)nc2ccccc21 | -1 | 21 | 4 | 2 | 29 | nt
CN1CC2=CC(O)CC3Oc4c(O)ccc(c4[C@]23C)C1 (some centres not stated) | 0 | 4 | 1 | 2 | 7 | nt
CCOc1cc(/C=C2/C(=O)NC(=O)N(c3ccc(CC)cc3)C2=O)ccc1OC(=O)c1cccs1 | nt | nt | nt | nt | 13 | nt
COc1ccc2c(c1)c(C(=O)CN1CCC3(CC1)OCCO3)c(C)n2Cc1ccccc1 | 1 | 8 | 68* | 0 | -6 | -2
CCCOP(=O)(OCCC)C(NC(=O)c1cc(OC)c(OC)c(OC)c1)c1ccccc1 (configuration not stated) | -2 | 3 | 17* | -8 | 0 | 1
O=c1c2ccccc2nc(CSc2ncnc3nc[nH]c23)n1-c1ccc(Cl)c(Cl)c1 | 0 | 7 | -1 | -5 | 9 | nt
CCOC(=O)[C@@]1(C#N)[C@@H]2C=CC(C(N)=O)=CN2[C@@H](C(N)=O)[C@@H]1c1cccc(Cl)c1 | 2 | 10 | 21* | 3 | 2 | 0
Cc1cccc(CC(c2cccc(C)c2)N(C)C)c1 (configuration not stated) | -3 | -4 | 3 | 3 | 8 | nt
CN1CCN2c3ccccc3CC3(C(=O)N(C)C(=O)N(C)C3=O)C2C1 (configuration not stated) | 0 | -5 | -13 | -1 | 4 | nt
CC/C(=N\NC(=O)c1ccccc1Cl)c1c(O)n(C2CCCCC2)c(=O)[nH]c1=O | 19 | -3 | 0 | 22 | 7 | nt
C(#CCN1CCCCC1)COCc1ccccc1 | 0 | -6 | 21* | -5 | 9 | 1
CC/C(=N\NC(=O)c1ccccc1)c1c(O)n(C2CCCCC2)c(=O)[nH]c1=O | 13 | 0 | 18* | 20 | 1 | 4
Cc1cc(=O)[nH]c(CCl)n1 | 2 | 2 | 2 | 0 | nt | nt
NP(=O)(OCCCCc1ccccc1)Oc1ccccc1Cl (configuration not stated) | -1 | -8 | 43* | -12 | 3 | 38*
CCCCN1C(=N)C(CC)(CC)C(=O)NC1=O | -2 | 6 | 21* | 0 | -3 | 1
NP(=O)(OCC(F)(F)F)Oc1ccc(Cl)cc1 (configuration not stated) | -1 | 3 | 20* | -3 | 5 | 12
CCN[C@@H](C)Cc1cccc(C(F)(F)F)c1 | 0 | 5 | 19* | 0 | 2 | 3
CC(C)(C)NC(=S)N1CCn2cccc2C1c1cccnc1 (configuration not stated) | -3 | 2 | 21* | 0 | 3 | 2
COc1cc(OC)c(OC)cc1/C=C1/C(=O)NC(=O)N(Cc2ccccc2)C1=O | 12 | 5 | -13 | 5 | 1 | nt
